Measured values: the EternaBench riboswitch data

Test system: MS2 coat protein
Experiment: apparent Kd, MS2 coat protein; higher = weaker binding; RNA-MaP array; FMN 200 µM where present
Outline: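 Stalled E. coli RNA polymerase produced the designs on Illumina sequencing-chip clusters. SNAP-549-labelled MS2 coat protein was added from 0.7 or 1.5 nM, doubling to 3 µM, without and then with constant ligand, in 100 mM Tris-HCl pH 7.5, 80 mM KCl, 4 mM MgCl2, BSA, DTT, yeast tRNA and Tween-20. The apparent Kd is the median of filtered per-cluster fits of green signal normalised to red-channel RNA signal and control-cluster median Fmax.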

[1] = designed as: OFF switch for flavin mononucleotide, no ligand
[2] = ligand present: flavin mononucleotide, designed as: OFF switch for flavin mononucleotide
[3] = designed as: ON switch for flavin mononucleotide, no ligand
[4] = ligand present: flavin mononucleotide, designed as: ON switch for flavin mononucleotide

Sequence	apparent Kd [1] [nM]	apparent Kd [2] [nM]	apparent Kd [3] [nM]	apparent Kd [4] [nM]
GCGUCUUAGUAGAAGGGACAUCGGCUGGUAAGCAUCAUCUCCUUCUCACAUGAGGAUCACCCAUGUCAGGAUAUACUAAGAUGC	11.5	43.1		
GCGUGACGGUGCGCGAGUGGACGGAGAAGGCAGACAUGAGGAUCACCCAUGUGAGCCUGCUAUUCUGAGGAUAUCCGUUCGCAC	32.5	150		
GCGUGGAUAGCAGGAUAUAUGUUUCCUACAUGAGGAUCACCCAUGUAGGUGAUCAGCCGAGAAAAGUAGAAGGGCUAUCCAUGC			16	13.4
GCGUUCUUGUAGAAGGUACAAGAAAACUAUUAUUAACACAUGAAACAUGAGGAUCACCCAUGUAGUAAGGAUAUACAUGAACGC			10.1	7.18
GCGUUGAUGUAGAAGGUACAUGAAUACUUUUAAUACCUCAAGUAACAUGAGGAUCACCCAUGUAGUAAGGAUAUACAUGAACGC			34.7	29.5
GCGUUGUUGUAGAAGGUACAUGAAUACUUUUAAUACCUCAAGUAACAUGAGGAUCACCCAUGUAGUAAGGAUAUACAUGAACGC			35.4	30.2
GCUACUUAUUUUAAGUAUGAUUUACUAGAAGGUAGAUACAUGAGGAUCACCCAUGUUUAGAGUUCUAAGGAUAUAGUUUGUAGC			7.81	7.57
GCUAGUAUUGCAGGAUAUUGUAAAUUAUUAUUUCAAGAAGGGCAUUACAUGAGGAUCACCCAUGUCAUCCUUUGGAAUACUAGC	6.19	6.51		
GCUAUCGAUGUAGGAUAUGCUAGGGAAACCCUGGCAGAAGGACAUGAGGAUCACCCAUGUCAAUGGAUGGAGAGAAGAGAUGGC	25.6	74.3		
GCUAUCGGGUGAGGAUAUAUGGUUGUGAUUAAAAUAGAAGGCAUCUCAGAAGACAUGAGGAUCACCCAUGUAGUUAAGAUGGCA			63.4	46.8
GCUAUUGGCUAAGGAUAUGGAUACAUGAGGAUCACCCAUGUAAGAAUUGUGAUCAUAUAAAUGAUCCAGAAGGUAGCUGUUAGC	280	502		
GCUGAAAGUACAGGAUAUGAGAUAUAUGAUCACUCAGAAGGGUACCGGGACAUGAGGAUCACCCAUGUACUCUCAGCGAAAAUA			165	553
GCUGCAUAGGCAGGAUAUGCAAAAGCAGAUGCAAAGCAUCUGCAAGAAACAUGAGGAUCACCCAUGUAGAAGGGCCUGUGCAGU	21.4	20.2		
GCUGCAUAGUCAGGAUAUGCAAAGUAAUAUAUGGAAACAUAUAUUACAACAUGAGGAUCACCCAUGUAGAAGGGACUGUGCAGU	15.9	14.8		
GCUGCCGCUGCAGGAUAUCAGCACGUGUAGUGCUGAGAAGGGCACAUGAGGAUCACCCAUGUGAUCAAUUAAUAAGCGUGCAGC	6.86	16.5		
GCUGCGCGAGGAUAUGCGGUUCGGGCGGUGGCCGCUGGCGGACAUGAGGAUCACCCAUGUAGAAGGCGUGCGGG	22.5	23.2		
GCUGCGCGAGGAUAUGCGGUUUGCGCUGUGGCCCGUGGCGUACAUGAGGAUCACCCAUGUAGAAGGCGUGUGGG	22.9	23.3		
GCUGUGGCAUGAGGAUAUGGUCACGUUUCGUGACCAGAAGGCAUGUCAAUAGACAUGAGGAUCACCCAUGUAGUUAACACAGCA			497	41.9
GCUUCGGCUGUGAGGAUAUGGCUUCGGAAAUGAAGUUAGAAGGCACAUGAGGAUCACCCAUGUAAGGUUGAAGU	21.7	17.8		
GCUUGUAGAGGAUAUACGAGGGCCCGAGCGGAUAACACCGCACAUGAGGAUCACCCAUGUAGAAGGCUACCACC	25.3	284		
GCUUGUGAAGGAUAUACUGGCGGCAUGCGCUCGACACGCGCACAUGAGGAUCACCCAUGUAGAAGGUCAAACGU	17.2	17.7		

Sequence	apparent Kd [1] [nM]	apparent Kd [2] [nM]	apparent Kd [3] [nM]	apparent Kd [4] [nM]
GCUUGUGAAGGAUAUACUGGCGGCAUGCGCUCGGCGCGCGCACAUGAGGAUCACCCAUGUAGAAGGUCAAACGU	20.2	20.2		
GCUUUAUUGGUCAGGAUAUACAUUUGCUACUCUUUGUAGAAGGGACAUGAGGAUCACCCAUGUACUUUACAUUC	16	16.4		
GGAAACUACGAGAAGGACAUGUGGUCCUUCAGUUACAUGAGGAUCACCCAUGUAGGAUAUCGUAGUUUCAGGAUCGUGAGAUCC	33	12.8		
GGAAAGUGAGGAUAUGCAUAACAAACACAAACACAAACAAAGCAGAAGGCACAUGAGGAUCACCCAUGUAAACA	21.1	18.1		
GGAAAGUGAGGAUAUGGUAAAGUAAGUAUGUAGUAAGUAAUCCAGAAGGCACAUGAGGAUCACCCAUGUAAAUG	28.1	35.7		
GGAAAUCAUGUAGGAUAUGCAUGGCGAAGCUACGCAGAAGGACAUGAGGAUCACCCAUGUUAUAGCGUUCGAGAAAGGAUGCAA	20.1	87.9		
GGAAAUUAGCAAGGAUAUCGGCUUACUAUAACUUUAUGCCCUGGGACAUGAGGAUCACCCAUGUACGAGAAGGUGCUAACUACA	23.6	36.9		
GGAACUUAGGGAGGAUAUAGGCGACAUGAGGAUCACCCAUGUACGGAGGGCUCUUCCCGUGUUCACUAGAAGGCCCAUGUUACC	19.4	75		
GGAAUAAAUGCAGGAUAUACGUGGAAAGCCCUCAACAUGAGGAUCACCCAUGUAGAAGGGCAUCUCCCGACCGAAGCGGAUCUC	4.41	4.82		
GGAAUAUUUACAGGAUAUGUUUUGUUAAGUCGAGCAGAAGGGUGGAUGUCUUACACGGUUUGUUACAUGAGGAUCACCCAUGUC			264	260
GGAAUGAGGCAGGAUAUGGGAGGGAGGACCGGACCAGAAGGGUUGACAUGAGGAUCACCCAUGUAGAGAUCCUC	1060	724		
GGACAUUUACAGAAGGGCAAGUUAGAUCGUGGAUAACACGAUCUGACUUGCAGGAUAUGUUGAACAUGAGGAUCACCCAUGUCC			12.9	10.8
GGACCGUCCAGAGUUGGCGGUCGGCAGGAUAUGACAUGAGGAUCACCCAUGUGAACUCCAUUGGGUCAGAAGGGCCACGACGAU	25.2	94.7		
GGACCGUGCAGAGUUGGCGGUCGGCAGGAUAUGACAUGAGGAUCACCCAUGUGAACUCCAUUGGGUCAGAAGGGCCACGACACA	17.6	78		
GGACGUCACAUAUACAUGAGGAUCACCCAUGUCAAAAGACAUGAGGAUAUGGAUCCUAAUUGGAUCCAGAAGGCAUGGACGUCC			832	51.9
GGACGUCACAUUAACAUGAGGAUCACCCAUGUCAAAAGACAUGAGGAUAUGGAUCCGAAAAGGAUCCAGAAGGCAUGGACGUCC			555	36.6
GGACGUCACAUUUACAUGAGGAUCACCCAUGUCGAAAGACAUGAGGAUAUGCUACCUAAUUGGUAGCAGAAGGCAUGGACGUCC			408	228
GGACGUCACAUUUACAUGAGGAUCACCCAUGUCUCUUGACAUGAGGAUAUGUAUACGAAUCGUAUACAGAAGGCAUGGACGUCC			1100	153
GGACUUCCUGAGGAUAUGAAUCAACAUAUAGCUUUAGAAGGCAGGACAUGAGGAUCACCCAUGUGAACUCUUUC	49.8	57.6		
GGAGAUACAUGAGGAUCACCCAUGUAGGAUAUCGAGUAUAUAUAUGGCGAAAGCCAUAUAUAUAUCGAGAAGGGCGUACACACC	8.84	7.75		
